# APJ antagonist = APJ receptor antagonism. P35414. CHO-K1 APJ beta-arrestin complementation, luminescence. inhibition, % at 20 µM. 0.32% of 330,000 active. AID 2521;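 active means inhibition above about 40% at 20 µM, limit read from the data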;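 further: cells challenged with 10 nM apelin-13 agonist together with compound; plate controls were apelin-13 plus DMSO wells for no effect and DMSO wells lacking apelin-13 for full effect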
# Target sequence (P35414 whole entry, looked up): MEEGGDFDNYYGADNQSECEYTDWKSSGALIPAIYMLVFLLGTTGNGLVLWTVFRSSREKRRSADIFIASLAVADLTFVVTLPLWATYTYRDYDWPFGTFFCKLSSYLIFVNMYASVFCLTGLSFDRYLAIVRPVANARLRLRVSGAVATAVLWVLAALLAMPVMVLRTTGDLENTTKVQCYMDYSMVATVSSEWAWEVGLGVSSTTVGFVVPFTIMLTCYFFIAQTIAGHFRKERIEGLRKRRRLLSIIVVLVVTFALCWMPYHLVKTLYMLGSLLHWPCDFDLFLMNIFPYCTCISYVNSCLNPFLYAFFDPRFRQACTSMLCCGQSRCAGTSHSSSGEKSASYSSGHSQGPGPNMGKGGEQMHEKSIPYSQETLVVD
# APJ ag = activates the human apelin receptor APJ; P35414; CHO-K1 APJ PathHunter beta-arrestin, luminescence; 0% DMSO wells, 100% apelin; activation, % at 20 µM; 0.11% of 330,000 active; AID 2520;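 active means activation more than six SD over the plate average, tested at 20 µM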;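 further: 0% = DMSO alone and 100% = apelin-13 at 10 nM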
#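 Test system: CHO-K1 APJ beta-arrestin complementation cell line. Amount: cell density 1000 per well. Controls: DMSO negative, 10 nM Apelin-13 positive. Signal: luminescent beta-gal fragment complementation, chemiluminescent substrate. Read-out basis: agonist-driven arrestin binding to APJ. Timing: compound stimulation 90 min at 25 °C, detection 60 min.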
# NTR1 agonist = activates human neurotensin receptor 1; NTR1-U2OS beta-arrestin-GFP spot imaging, agonist mode; activation, % at 20 µM; 0.17% of 330,000 active; AID 493036;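 active means activation at or above 40% of the spot to cytoplasm intensity ratio, with at least 20 cells analyzed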;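 further: 0% = DMSO without peptide and 100% = 100 nM NTR1 peptide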
# CCR6 antagonist = antagonists of human CCR6 receptor; P51684; CHO-K1 CCR6 PathHunter beta-arrestin, luminescence, CCL20-stimulated; inhibition, % at 20 µM; 0.49% of 340,000 active; AID 493098;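 active means compounds whose inhibition of the agonist-driven luminescence signal at 20 µM reaches about 50%, limit read from the data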;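 further: cells stimulated with CCL20 at 14 nM final; plate controls were DMSO with CCL20 for no effect and DMSO without agonist for full effect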
# CXCR6 inh = blocks human CXCR6 beta-arrestin recruitment. 0.36% of 360,000 active. inhibition, % at 20 µM. AID 602244. CHO-K1 PathHunter CXCR6 beta-arrestin, luminescence. O00574; in the data active means inhibition above about 34%, passing the limit was not always enough;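 further: antagonist mode with CXCL16 agonist at 10 nM final; 0% = 10 nM CXCL16 with DMSO and 100% = unstimulated wells without agonist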
# HTR2A ag = mouse HTR2A agonism via beta-arrestin recruitment; CHO-K1 mHTR2A beta-arrestin complementation, luminescence; percent of 30 µM serotonin response; activation, % at 7.6 µM; 0.66% of 360,000 active;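 active means activation above a run cutoff, the mean activation of all tested compounds plus 3 SD, cut at about 14% in these data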;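 further: 0% = plate median of compound wells and 100% = 30 µM serotonin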
# NTR1 ag conf = confirmation of agonists of human NTR1. shares compounds with NTR1 agonist. 38% of 480 active. activation, % at 20 µM. NTR1-U2OS beta-arrestin-GFP translocation imaging;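 active means mean activation at 20 µM of at least 40%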;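 further: 0% = DMSO without peptide and 100% = 100 nM NTR1 peptide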
# * hit, by the source's call; x = no result given. In the library only some 1.5% were active in any assay of this set; here they are far more common.
SMILES,APJ antagonist,APJ ag,NTR1 agonist,CCR6 antagonist,CXCR6 inh,HTR2A ag,NTR1 ag conf
O=c1c2c([N+](=O)[O-])cc([N+](=O)[O-])cc2nc2ccccn12,-18,4,0,4,2,1,x
COc1ccc(C(=O)/C=C/C(=O)N(Cc2ccc(F)cc2)C(C(=O)NC2CCCCC2)c2ccncc2)c(O)c1 (centres undefined),-13,-1,5,13,6,4,x
Cc1ccc(OC(F)F)c(NC(=O)Nc2cccc(C(F)(F)F)c2)c1,17,0,43*,12,-26,-6,14
O=[N+]([O-])c1ccc(Nc2c3ccccc3nc3ccccc23)cc1,23,-6,44*,38,21,3,10
Cn1c(SCC(=O)NCc2ccco2)nnc1-c1ccc(S(=O)(=O)N2CCOCC2)cc1,7,-4,0,-1,2,-1,x
CCN(CC(=O)Nc1ccc(Cl)c(S(=O)(=O)N(C)C)c1)CC(=O)NC(C)C,-8,0,0,4,-1,-1,x
CCCOc1ccc(/C(CC)=N/NC(=O)C2(C)CC2(Br)Br)cc1 (centres undefined),10,-1,42*,10,3,-1,24
Cc1cccc(OCC(=O)NCC(=O)N/N=C/c2ccc(O)cc2O)c1,-14,0,40*,3,2,1,30
CCC1Nc2ncnc(N3CCCCC3)c2N(Cc2ccccc2)C1=O (centres undefined),9,-2,2,15,2,-6,x
CCn1cc(CCC(=O)NC2CCCC2)c2ccccc21,16,0,0,5,5,-2,x
CCOC(=O)c1sc(Nc2nc3c(OC)cccc3s2)nc1C,9,5,55*,x,-11,4,26
C[C@]12CCC(O)CC1CCC1C2CC[C@]2(C)C(c3cc(C(F)(F)F)n[nH]3)CCC12 (some centres undefined),-19,2,74*,-53,-14,7,30
COCCN(C(=O)COC(=O)c1c(C)nn(-c2ccccc2)c1C)c1c(N)n(Cc2ccccc2)c(=O)[nH]c1=O,x,x,x,x,4,-1,x
COC(=O)CSc1nc(N)c2c3c(sc2n1)C(c1ccccc1)SC(c1ccccc1)C3 (centres undefined),-32,5,50*,7,6,3,32
O=C(Nc1ccc(F)cc1)C(c1ccncc1)N1CCN(CC(=O)N2CCCC2)CC1 (centres undefined),x,x,x,x,x,7,x
Cc1ccc(S(=O)(=O)N2CCOCC2)cc1NC(=O)Cn1c(=O)ccn(Cc2ccccc2)c1=O,x,x,x,7,8,-2,x
O=c1cc(N2CCN(c3ccc(F)cc3)CC2)[nH]c(=O)n1Cc1ccc(F)cc1,-3,6,1,8,4,-5,x
O=C(NCC1CC1)c1cc2c(c(-c3cccc(-c4ccccc4F)c3)n1)[C@@H](CCO)N(C(=O)CC1CC1)C2,x,x,x,x,7,-8,x
CSc1ccc(CCNC(=O)CCc2nnc3ccc(N4CCOCC4)nn23)cc1,13,1,-1,6,5,3,x
O=C(CCS(=O)(=O)c1ccccc1)Nc1cccc(-c2nc3ccccc3s2)c1,-4,2,49*,-12,4,0,15
CCCNC(=O)C1CCN(S(=O)(=O)c2c(C)noc2/C=C\c2ccc(OC)cc2)CC1,22,2,0,15,4,-8,x
CCc1ccc(NC(=O)COc2ccc(/C=C(/C#N)c3nc4ccccc4[nH]3)cc2OC)cc1,11,5,52*,3,-4,2,-1
Cc1c(/C=N/NC(=O)c2ccccc2O)c2ccccn2c1C(=O)c1ccc(F)cc1,9,1,114*,23,8,-1,17
O=C(N[C@@H](Cc1ccccc1)C(=O)OCc1ccccc1)c1nc[nH]c1C(=O)N1CCc2ccccc2C1,15,0,48*,-4,-2,3,10
CCOc1ccc2[nH]c3c(N4CCc5ccccc5C4)ncnc3c2c1,0,-1,50*,-6,4,-10,0
NC(=S)NN=C(c1ccc(Br)cc1)C1CC1,x,x,x,4,0,4,x
O=C(CSc1nc2ccc([N+](=O)[O-])cc2[nH]1)c1ccc2ccccc2c1,-4,-3,44*,19,4,0,3
